Values joined by “and” are separate entries in the source; they are usually repeats but may differ in a detail not shown here. Identical values can stand only once. Bridge positions count the residues as written; N and C are the ends. Square brackets hold non-standard residues; d marks the D form. Peptide text beside a SMILES is read from it. * marks the point of attachment. DOTA = O=C(O)CN1CCN(CC(=O)O)CCN(CC(=O)*)CCN(CC(=O)O)CC1; Thr(ol) = C[C@@H](O)[C@H](N)CO
How the values were obtained:
[1] = Shelf-life / stability in normal saline; type: physicochemical
How it was run: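 Shelf-life: radiotracer kept in normal saline at room temperature and examined for up to 4 h.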

[2] = Stability in human serum at 37 °C; type: in vitro ADME
Sterility test = conditions: no visible growth or turbidity for up to 14 days
Endotoxin test = conditions: V = 2 mL, dilution factor 10; limit <175 EU/V
How it was run: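 Chromogenic endotoxin assay per USP 85 on the in-house-prepared radiotracer. Results and the acceptance limit are expressed as endotoxin units per injection volume (EU/V).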

[3] = Plasma protein binding, TCA precipitation method; type: in vitro ADME; conditions: 37 °C, 10% TCA
[4] = target: T1, recombinant human V1b receptor (Homo sapiens, UniProt P47901); assay: In-vitro receptor binding assay
T1 sequence (P47901 1-424): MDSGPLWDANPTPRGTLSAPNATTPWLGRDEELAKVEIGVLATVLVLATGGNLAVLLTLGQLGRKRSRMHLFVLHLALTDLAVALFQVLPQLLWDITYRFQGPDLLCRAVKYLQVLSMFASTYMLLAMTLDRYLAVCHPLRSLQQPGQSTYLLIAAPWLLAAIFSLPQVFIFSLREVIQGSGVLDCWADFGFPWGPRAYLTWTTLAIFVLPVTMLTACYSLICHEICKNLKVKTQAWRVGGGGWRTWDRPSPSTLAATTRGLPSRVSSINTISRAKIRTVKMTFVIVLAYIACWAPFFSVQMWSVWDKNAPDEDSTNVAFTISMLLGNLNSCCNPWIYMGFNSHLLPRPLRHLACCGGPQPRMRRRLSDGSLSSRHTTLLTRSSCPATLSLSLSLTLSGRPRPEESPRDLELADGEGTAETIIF

[5] = Ex vivo biodistribution in healthy Wistar rats
How it was run: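 Nine healthy male Wistar rats (16 weeks, 274 ± 13 g) each received 8 ± 1.1 MBq radiotracer IV via the penile vein. Under ketamine (40 mg/kg) plus xylazine (4 mg/kg) anaesthesia, rats were killed by cervical dislocation at 30, 60 and 120 min (n = 3 per time). Organs were weighed and gamma-counted (NaI(Tl)). %ID/g used injected counts corrected for injection-site and syringe residues. Blood pool was taken as 7% of body weight. Mean ± SD.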

corticotropinoma = conditions: cited from earlier work
[6] = cited from earlier work
corticotropinomas = conditions: PET/CT; cited from earlier work

## C[C@@H](O)[C@@H](CO)NC(=O)[C@@H](CCCNC(=N)N)NC(=O)[C@@H]1CCCN1C(=O)[C@@H]1CSSC[C@H](NC(=O)[C@H](Cc2ccccc2)NC(=O)CN2CCN(CC(=O)O)CCN(CC(=O)O)CCN(CC(=O)O)CC2)C(=O)N[C@@H](Cc2ccc(O)cc2)C(=O)N[C@@H](Cc2ccccc2)C(=O)N[C@@H](CCC(N)=O)C(=O)N[C@@H](CC(N)=O)C(=O)N1 [[^68Ga]Ga-DOTA-mDesmo, metal not drawn] ({DOTA}-FCYFQNCP[dR][Thr(ol)]; disulfide 2-7)
[1]; PBS, 37 °C
  stability (single radio peak at Rf 0.0): up to 4 h
[1]; normal saline, room temperature
  shelf-life (single radio peak at Rf 0.0): up to 4 h
[2]
  stability (single radio peak at Rf 0.0): up to 4 h
Sterility test
  sterility: sterile
Endotoxin test
  endotoxin value: 8.6 ± 1.2 EU/V
[3]
  fraction unbound at 1 h: 0.344
[4]; V1b 15.6 nM, tracer 0.3 µM
  Binding (%) (Mean ± SD): 5.1 ± 1.3%
[4]; V1b 62.5 nM, tracer 0.3 µM
  Binding (%) (Mean ± SD): 25.7 ± 2.4%
[4]; V1b 125 nM, tracer 0.3 µM
  Binding (%) (Mean ± SD): 30.7 ± 1.9%
[4]; V1b 250 nM, tracer 0.3 µM
  Binding (%) (Mean ± SD): 44 ± 2.2%
[4]; V1b 250 nM, tracer 0.3 µM + cold DOTA-mDesmo 5 µM
  Binding (%) (Mean ± SD): 38.8 ± 1.7%
[4]; V1b 250 nM, tracer 0.3 µM + cold DOTA-mDesmo 20 µM
  Binding (%) (Mean ± SD): 22% and 22.1 ± 2.1%
[5]; 120 min, blood volume assumed 7% of body weight
  total blood pool, share of the injected activity: ~ 3%
[5]; rat, in vivo
  route of excretion: primarily excreted via the renal route
[5]; time following administration
  clearance from muscles, lungs, adrenals, liver, pancreas, spleen and heart: ≤ 120 min
corticotropinoma; 4 patients of ECS
  uptake in the pituitary of patients with ECS: no uptake
corticotropinoma; PET/CT, 24 patients of CD
  diagnostic accuracy: 100%
corticotropinoma; of 24 patients of CD
  patients of CD in whom the pituitary tumor was localized: 24 patients

## Desmopressin
[6]
  plasma half-life: ~ 55 min

## OC[C@H]1OC(O)[C@H]([18F])[C@@H](O)[C@@H]1O (some centres unmarked) [[^18F]FDG]
corticotropinomas
  sensitivity for corticotropinomas: 40%
